# From ChEMBL document CHEMBL2203168, “Amine linked flavonoid dimers as modulators for P-glycoprotein-based multidrug resistance: structure-activity relationship and mechanism of modulation” (J Med Chem, 2012)
# Key:
# [1] = organism: Homo sapiens; assay: Inhibition of P-gp-mediated paclitaxel resistance in human LCC6MDR cells assessed as fold decrease in paclitaxel IC50 for cytotoxic activity at 1 uM after 5 days by MTS assay relative to parental cells; format: cell-based
# [2] = test system: MDR; assay: Cytotoxicity against human MDA435/LCC6MDR cells expressing MDR after 72 hrs; format: functional, cell-based
# How it was run: (§1)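 Cells seeded at 1 × 10⁴ per well in supplemented DMEM and given graded doses of dimer for 72 h at 37 °C, 5% CO₂. Survival measured and IC50 derived. N = 1–3 independent experiments, mean ± SEM.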
# [3] = organism: Homo sapiens; assay: Inhibition of P-gp-mediated paclitaxel resistance in human LCC6MDR cells assessed as fold decrease in paclitaxel IC50 for cytotoxic activity at 0.5 uM after 5 days by MTS assay relative to parental cells; format: cell-based
# [4] = Cytotoxicity against human LCC-6 cells after 72 hrs; format: functional, cell-based; settings: LCC-6, 72 h; how it was run: as §1
# [5] = test system: L929; assay: Cytotoxicity against mouse L929 cells after 72 hrs; format: cell-based; settings: L929, 72 h; how it was run: as §1
# [6] = Reversal of P-gp-mediated paclitaxel-resistance in human LCC6MDR cells after 5 days by MTS assay; format: cell-based; settings: 120 h
# [7] = Therapeutic index, ratio of IC50 for L929 cells to EC50 for reversing paclitaxel resistance in human MDA435/LCC6MDR cells; format: cell-based; settings: L929 cells (IC50) and MDA435/LCC6MDR cells (EC50)
Structure (SMILES),Ratio [1],IC50 [2] [µM],Ratio [3],IC50 [4] [µM],IC50 [5] [µM],EC50 [6] [µM],selectivity ratio [7]
COc1cccc2oc(-c3ccc(OCCOCCNCCOCCOc4ccc(-c5cc(=O)c6c(OC)cccc6o5)cc4)cc3)cc(=O)c12,1.2,10.2,1.2,8.8,–,–,–
O=c1cc(-c2ccc(OCCOCCN(CCOCCOc3ccc(-c4cc(=O)c5ccccc5o4)cc3)Cc3cc(F)c(F)c(F)c3)cc2)oc2ccccc12,80.6,> 100,3.3,> 75,> 100,–,–
O=c1cc(-c2ccc(OCCOCCN(CCOCCOc3ccc(-c4cc(=O)c5ccccc5o4)cc3)Cc3ccncc3)cc2)oc2ccccc12,27.8,> 100,6.9,> 100,26.4,–,–
O=c1cc(-c2ccc(OCCOCCN(CCOCCOc3ccc(-c4cc(=O)c5ccccc5o4)cc3)Cc3ccccn3)cc2)oc2ccccc12,95.7,29.7,15.8,10,10,–,–
CCOC(=O)CCN(CCOCCOc1ccc(-c2cc(=O)c3ccccc3o2)cc1)CCOCCOc1ccc(-c2cc(=O)c3ccccc3o2)cc1,43.7,17.7,5.3,13.5,18.1,–,–
COC(=O)c1ccc(CN(CCOCCOc2ccc(-c3cc(=O)c4ccccc4o3)cc2)CCOCCOc2ccc(-c3cc(=O)c4ccccc4o3)cc2)cc1,18.9,64.8,2.1,33.3,11.4,–,–
CS(=O)(=O)N(CCOCCOc1ccc(-c2cc(=O)c3ccccc3o2)cc1)CCOCCOc1ccc(-c2cc(=O)c3ccccc3o2)cc1,20.1,42.6,12.8,27.5,13.4,–,–
C/C=C/C[C@@H](C)C(=O)[C@H]1C(=O)N[C@@H](C(C)C)C(=O)N(C)CC(=O)N(C)[C@@H](CC(C)C)C(=O)N[C@@H](C(C)C)C(=O)N(C)[C@@H](CC(C)C)C(=O)N[C@@H](C)C(=O)N[C@H](C)C(=O)N(C)[C@@H](CC(C)C)C(=O)N(C)[C@@H](CC(C)C)C(=O)N(C)[C@@H](C(C)C)C(=O)N1C [VALSPODAR],85.1,14.6,–,25.3,> 100,–,–
Cc1ccc(S(=O)(=O)N(CCOCCOc2ccc(-c3cc(=O)c4ccccc4o3)cc2)CCOCCOc2ccc(-c3cc(=O)c4ccccc4o3)cc2)cc1,21.6,> 100,5.8,> 100,> 100,–,–
O=C(O)CCC(=O)N(CCOCCOc1ccc(-c2cc(=O)c3ccccc3o2)cc1)CCOCCOc1ccc(-c2cc(=O)c3ccccc3o2)cc1,0.9,> 100,1.1,78.4,–,–,–
CCN(CCOCCOc1ccc(-c2cc(=O)c3ccccc3o2)cc1)CCOCCOc1ccc(-c2cc(=O)c3ccccc3o2)cc1,95.7,17.3,26.9,10.3,6.9,0.2,34.5
O=C1c2ccccc2C(=O)N1CCN(CCOCCOc1ccc(-c2cc(=O)c3ccccc3o2)cc1)CCOCCOc1ccc(-c2cc(=O)c3ccccc3o2)cc1,118,4.9,9.6,8.6,17,–,–
CC(C)(C)CC(=O)N(CCOCCOc1ccc(-c2cc(=O)c3ccccc3o2)cc1)CCOCCOc1ccc(-c2cc(=O)c3ccccc3o2)cc1,72.9,> 100,18.9,> 100,> 100,–,–
COc1cccc2oc(-c3ccc(OCCOCCN(CCOCCOc4ccc(-c5cc(=O)c6c(OC)cccc6o5)cc4)C(=O)OC(C)(C)C)cc3)cc(=O)c12,109,5.4,14.9,4.6,5.5,–,–
O=c1cc(-c2ccc(OCCOCCN(CCOCCOc3ccc(-c4cc(=O)c5ccccc5o4)cc3)Cc3ccc([N+](=O)[O-])cc3)cc2)oc2ccccc12,128,> 90,43.7,86.8,88,0.189,466
O=c1cc(-c2ccc(OCCOCCN(CCO)CCOCCOc3ccc(-c4cc(=O)c5ccccc5o4)cc3)cc2)oc2ccccc12,32.6,14.8,5,10.7,6.9,–,–
CC(C)(C)OC(=O)N(CCOCCOc1ccc(-c2cc(=O)c3ccccc3o2)cc1)CCOCCOc1ccc(-c2cc(=O)c3ccccc3o2)cc1,69.6,6.2,11.1,8,11.1,0.32,34.7
COc1cc(-c2cc(=O)c3ccccc3o2)ccc1OCCOCCN(CCOCCOc1ccc(-c2cc(=O)c3ccccc3o2)cc1OC)C(=O)OC(C)(C)C,16.8,6.9,8.7,8.3,33.3,–,–
